Usually IC50 stands for the concentration that gives 50% inhibition.

Each structure is given as a SMILES string. Starred links: 1 amine or outer side, 2 acyl side, 3 side chain; linkers in the order of their positions; H or OH if unused. Non-standard residues stand in square brackets, D forms with d. Residues, ends and D or L forms follow the SMILES beside them. *: point of attachment. X1 = CC(C)C[C@H](C(=O)[*:2])[C@H](O)C[C@H]1CCCN1[*:1]; CO = O=C([*:1])[*:2]; NHBn = c1ccc(CN*)cc1

Protease (Human T-cell leukemia virus type I, UniProt Q82134, L40I/C90A/C109A), sequence (Q82134 entry or part of it L40I/C90A/C109A): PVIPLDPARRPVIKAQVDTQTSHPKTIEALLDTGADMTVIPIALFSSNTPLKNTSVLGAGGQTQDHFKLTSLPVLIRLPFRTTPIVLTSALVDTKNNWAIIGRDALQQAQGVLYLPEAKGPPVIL

The first assay deals with Protease (Human T-cell leukemia virus type I, UniProt Q82134, C109A/C90A/L40I). In words: (§1) Inhibition of HTLV-1 protease L40I/C90A/C109A mutant using dodecapeptide as substrate by HPLC analysis. An outline of the steps: (§2)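 Synthetic mutant HTLV-1 protease at 5.6 nM, with a dodecapeptide substrate, in 0.5 M sodium acetate pH 5.6 containing 10% glycerol, 10 mM DTT and 4 M NaCl. Loss of substrate during incubation followed by reversed-phase HPLC (C18, 10–40% CH3CN gradient over 30 min in 0.1% TFA). IC50 from a sigmoidal dose–response curve; assay run three times.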
Protease (Human T-cell leukemia virus type I, UniProt Q82134, C109A/C90A/L40I), sequence (Q82134 entry or part of it C109A/C90A/L40I): as the sequence (Q82134 entry or part of it L40I/C90A/C109A) above
Regarding `CC[C@@H](C)[C@@H](NC(=O)[C@@H](CC(C)C)[C@H](O)C[C@H]1CCCN1C(=O)[C@H](NC(=O)[C@H](N)CCC(N)=O)[C@H](C)CC)C(=O)N[C@@H](C(=O)N1CCC[C@@H]1C(=O)N1CCC[C@@H]1C(N)=O)C(C)C`, the IC50 was found to be 2000 µM.

`CC[C@@H](C)[C@@H](NC(=O)[C@@H](CC(C)C)[C@H](O)C[C@H]1CCCN1C(=O)NCc1ccccc1)C(=O)N[C@@H](C(=O)N1CCC[C@@H]1C(=O)N1CCC[C@@H]1C(N)=O)C(C)C` ({NHBn-CO}-[X1][dI][dV][dP][dP]-NH2) had an IC50 of 160 µM. Same read-out and setting: the result for `CCCC(CCC)C(=O)N1CCC[C@@H]1C[C@@H](O)[C@H](CC(C)C)C(=O)N[C@@H](C(=O)N[C@@H](C(=O)N1CCC[C@@H]1C(=O)N1CCC[C@@H]1C(N)=O)C(C)C)[C@H](C)CC` reads 420 µM. The same measure, in the same setting: next, `CC[C@@H](C)[C@@H](NC(=O)[C@@H](CC(C)C)[C@H](O)C[C@H]1CCCN1C(=O)[C@H](NC(C)=O)[C@H](C)CC)C(=O)N[C@@H](C(=O)N1CCC[C@@H]1C(=O)N1CCC[C@@H]1C(N)=O)C(C)C` (Ac-[dI][X1][dI][dV][dP][dP]-NH2): 110 µM; `CC[C@@H](C)[C@@H](NC(=O)[C@@H](CC(C)C)[C@H](O)C[C@H]1CCCN1C(=O)c1ccccc1)C(=O)N[C@@H](C(=O)N1CCC[C@@H]1C(=O)N1CCC[C@@H]1C(N)=O)C(C)C`: 1100 µM; `CC[C@@H](C)[C@@H](NC(=O)[C@@H](CC(C)C)[C@H](O)C[C@H]1CCCN1C(=O)/C=C/c1ccccc1)C(=O)N[C@@H](C(=O)N1CCC[C@@H]1C(=O)N1CCC[C@@H]1C(N)=O)C(C)C`: 290 µM. On the same count and under the same terms, next, `CC[C@@H](C)[C@@H](NC(=O)[C@@H](CC(C)C)[C@H](O)C[C@H]1CCCN1C(=O)OCc1ccccc1)C(=O)N[C@@H](C(=O)N1CCC[C@@H]1C(=O)N1CCC[C@@H]1C(N)=O)C(C)C`: 380 µM. As for `CC[C@@H](C)[C@@H](NC(=O)[C@@H](CC(C)C)[C@H](O)C[C@H]1CCCN1C(=O)CCc1ccccc1)C(=O)N[C@@H](C(=O)N1CCC[C@@H]1C(=O)N1CCC[C@@H]1C(N)=O)C(C)C`, the IC50 was 160 µM. As to `CC[C@@H](C)[C@@H](N)C(=O)N1CCC[C@@H]1C[C@@H](O)[C@H](CC(C)C)C(=O)N[C@@H](C(=O)N[C@@H](C(=O)N1CCC[C@@H]1C(=O)N1CCC[C@@H]1C(N)=O)C(C)C)[C@H](C)CC`, the half-maximal inhibitory concentration (IC50) was determined as 1500 µM. The same measure, in the same setting: next, `CC[C@@H](C)[C@@H](NC(=O)[C@@H](CC(C)C)[C@H](O)C[C@H]1CCCN1C(=O)C(C)(C)C)C(=O)N[C@@H](C(=O)N1CCC[C@@H]1C(=O)N1CCC[C@@H]1C(N)=O)C(C)C`: 1000 µM. The compound `CC[C@@H](C)[C@@H](NC(=O)[C@@H](CC(C)C)[C@H](O)C[C@H]1CCCN1C(=O)CCC(C)C)C(=O)N[C@@H](C(=O)N1CCC[C@@H]1C(=O)N1CCC[C@@H]1C(N)=O)C(C)C` returned an IC50 of 520 µM.

The next assay addresses Protease (Human T-cell leukemia virus type I, UniProt Q82134, L40I/C90A/C109A). The description is as §1. An outline of the steps:
as §2
For `CC[C@@H](C)[C@@H](NC(=O)[C@@H](CC(C)C)[C@H](O)C[C@H]1CCCN1)C(=O)N[C@@H](C(=O)N1CCC[C@@H]1C(=O)N1CCC[C@@H]1C(N)=O)C(C)C`, the IC50 result is reported as “Not Active”.

Values taken from ChEMBL document CHEMBL3232830, “Effect of prime-site sequence of retro-inverso-modified HTLV-1 protease inhibitor” (Bioorg Med Chem, 2014).
